According to ChEMBL document CHEMBL2203130, “Sulfanylphthalonitrile analogues as selective and potent inhibitors of monoamine oxidase B” (Bioorg Med Chem Lett, 2012):

Key:
[1] = molecular target: T1, Amine oxidase [flavin-containing] A (Homo sapiens, UniProt P21397); test: Inhibition of human recombinant MAOA expressed in insect cell microsomes using kynuramine as substrate after 20 mins by fluorescence spectrophotometric analysis; parameters: species or system Microsome
T1 sequence (P21397 whole entry): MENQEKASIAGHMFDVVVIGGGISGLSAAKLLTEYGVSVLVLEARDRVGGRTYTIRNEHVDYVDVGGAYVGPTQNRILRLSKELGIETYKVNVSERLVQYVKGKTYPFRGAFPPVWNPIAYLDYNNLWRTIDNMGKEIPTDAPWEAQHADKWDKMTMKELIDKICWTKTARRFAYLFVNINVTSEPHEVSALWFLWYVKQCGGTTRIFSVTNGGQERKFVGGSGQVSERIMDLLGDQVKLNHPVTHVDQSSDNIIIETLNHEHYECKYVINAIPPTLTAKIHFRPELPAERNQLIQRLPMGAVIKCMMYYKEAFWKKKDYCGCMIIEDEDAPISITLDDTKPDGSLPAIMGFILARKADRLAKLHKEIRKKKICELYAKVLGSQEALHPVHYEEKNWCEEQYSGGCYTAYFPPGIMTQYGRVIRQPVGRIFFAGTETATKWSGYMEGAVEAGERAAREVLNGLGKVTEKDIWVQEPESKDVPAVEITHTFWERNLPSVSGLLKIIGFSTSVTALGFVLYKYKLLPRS
Outline: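 Recombinant human MAO-A at 0.0075 mg protein/mL, started with enzyme, in 100 mM potassium phosphate pH 7.4 made isotonic with KCl, 4% DMSO. Inhibitor 0.003–100 µM, kynuramine 45 µM final. 20 min at 37 °C, stopped with NaOH. 4-Hydroxyquinoline read by fluorescence against a calibration curve. IC50 from one-site competition fit, triplicate, mean ± SD.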

[2] = molecular target: T2, Amine oxidase [flavin-containing] B (Homo sapiens, UniProt P27338); test: Inhibition of human recombinant MAOB expressed in insect cell microsomes using kynuramine as substrate after 20 mins by fluorescence spectrophotometric analysis; parameters: species or system Microsome
T2 sequence (P27338 whole entry): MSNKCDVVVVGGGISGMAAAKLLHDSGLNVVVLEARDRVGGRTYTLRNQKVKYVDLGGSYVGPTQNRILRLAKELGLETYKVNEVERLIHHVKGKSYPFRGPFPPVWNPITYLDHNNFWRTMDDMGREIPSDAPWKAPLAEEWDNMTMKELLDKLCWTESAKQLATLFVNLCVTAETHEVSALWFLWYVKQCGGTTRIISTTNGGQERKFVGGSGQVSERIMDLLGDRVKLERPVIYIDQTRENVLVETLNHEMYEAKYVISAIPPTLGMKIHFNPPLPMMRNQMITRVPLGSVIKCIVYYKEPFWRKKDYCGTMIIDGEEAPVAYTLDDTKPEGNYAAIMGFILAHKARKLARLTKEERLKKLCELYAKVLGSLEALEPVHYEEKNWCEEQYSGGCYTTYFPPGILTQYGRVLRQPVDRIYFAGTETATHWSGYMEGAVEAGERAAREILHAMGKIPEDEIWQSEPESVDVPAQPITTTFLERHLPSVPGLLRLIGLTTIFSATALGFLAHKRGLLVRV

[3] = molecular target: T2, Amine oxidase [flavin-containing] B; test: Reversible inhibition of human recombinant MAOB expressed in insect cell microsomes using kynuramine as substrate assessed as residual activity at 100 times IC50 preincubated for 30 mins followed by 100 fold dilution measured after 20 mins by fluorescence spectrophotometric analysis relative to control; parameters: species or system Microsome
Outline: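 Recombinant human MAO-B (0.75 mg/ml) preincubated 30 min at 37 °C with inhibitor at 0, 10 or 100 × IC50 in pH 7.4 isotonic potassium phosphate with 4% DMSO. Diluted 100-fold with kynuramine to 30 µM substrate and 0.0075 mg/mL enzyme. Then 20 min at 37 °C. Residual 4-hydroxyquinoline formation measured by fluorescence, relative to no-inhibitor control. (R)-deprenyl at 10 × IC50 run as comparator.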

Homo sapiens [4] = species on record: Homo sapiens; test: Selectivity index, ratio of Ki for human recombinant MAOA to Ki for human recombinant MAOB
Outline: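 Ki values derived from IC50s by the Cheng–Prusoff equation. MAO-A used [S] 45 µM and Km 16.1 µM; MAO-B used [S] 30 µM and Km 22.7 µM. Index is Ki(MAO-A)/Ki(MAO-B).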

Homo sapiens [5] = species on record: Homo sapiens; test: Selectivity index, ratio of IC50 for human recombinant MAOA to IC50 for human recombinant MAOB
Outline: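 Ratio of IC50 for MAO-A to IC50 for MAO-B. Both IC50s from the kynuramine fluorescence assay: MAO-A with 45 µM kynuramine, MAO-B with 30 µM. Each run in triplicate.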

[6] = molecular target: T1, Amine oxidase [flavin-containing] A; test: Ratio of compound IC50 to clorgyline IC50 for human recombinant MAOA

Row | SMILES | IC50 [1] [µM] | IC50 [2] [nM] | Activity [3] [%] | Ratio Ki (Homo sapiens [4]) | Ratio IC50 (Homo sapiens [5]) | Ratio IC50 [6]
1 | N#Cc1ccc(SCc2ccc(Br)cc2)cc1C#N | 218 | 25 | 48 | 5330 | 8720 | –
2 | N#Cc1ccc(SCCc2ccccc2)cc1 | 54.3 | 1810 | – | 18 | 30 | –
3 | COc1ccc(CSc2ccc(C#N)c(C#N)c2)cc1 | 129 | 67 | – | 1180 | 1920 | –
4 | N#Cc1ccc(SC2CCCC2)cc1C#N | 2.78 | 887 | – | 1.9 | 3.1 | –
5 | N#Cc1ccc(OCc2ccc(Br)cc2)cc1C#N | – | – | – | – | 134 | –
6 | N#Cc1ccc(SCc2ccc(Cl)cc2)cc1 | 20.3 | 531 | – | 23 | 38 | –
7 | N#Cc1ccc(SCc2ccc(F)cc2)cc1C#N | 2.1 | 34 | – | 38 | 62 | –
8 | N#Cc1ccc(SCc2ccc(Cl)cc2)cc1C#N | 0.623 | 14 | – | 27 | 45 | 240
9 | CC(C)CCSc1ccc(C#N)c(C#N)c1 | 1.45 | 242 | – | 3.7 | 6 | –
10 | N#Cc1ccc(Sc2ccc(Br)cc2)cc1 | 8.52 | 637 | – | 8.2 | 13 | –
11 | N#Cc1ccc(Sc2ccccc2)cc1C#N | 3.58 | 2130 | – | 1 | 1.7 | –
12 | N#Cc1ccc(OCc2ccccc2)cc1 | – | – | – | – | 41 | –
13 | N#Cc1ccc(Sc2ccccc2)cc1 | 36.9 | 11200 | – | 2 | 3.3 | –
14 | N#Cc1ccc(SC2CCCCC2)cc1C#N | 5.96 | 223 | – | 16.3 | 27 | –
15 | N#Cc1ccc(OCc2ccccc2)cc1C#N | – | – | – | – | 227 | –
16 | N#Cc1ccc(Sc2ccc(Br)cc2)cc1C#N | 19 | 79 | – | 147 | 240 | –
17 | N#Cc1ccc(Sc2ccc(Cl)cc2)cc1C#N | 11.1 | 114 | – | 59.6 | 97 | –
18 | N#Cc1ccc(SCc2ccc(Br)cc2)cc1 | 129 | 484 | – | 163 | 267 | –
19 | N#Cc1ccc(SCc2ccccc2)cc1 | 42.4 | 1580 | – | 16 | 27 | –
20 | N#Cc1ccc(SC2CCCCC2)cc1 | 9.87 | 4770 | – | 1.3 | 2.1 | –
21 | N#Cc1ccc(SCCc2ccccc2)cc1C#N | 7.19 | 124 | – | 35.5 | 58 | –
22 | COc1ccc(CSc2ccc(C#N)cc2)cc1 | 5.59 | 861 | – | 4 | 6.5 | –
23 | N#Cc1ccc(SCc2ccc(F)cc2)cc1 | 54.7 | 449 | – | 75 | 122 | –
24 | N#Cc1ccc(SCc2ccccc2)cc1C#N | 9.02 | 167 | – | 33 | 54 | –
25 | N#Cc1ccc(Sc2ccc(Cl)cc2)cc1 | 18.2 | 4280 | – | 2.6 | 4.3 | –
